Assay outcomes as filed in PubChem BioAssay.
HKDC1 inh: blocks human hexokinase HKDC1 activity; Q2TB90; AID 493160; recombinant HKDC1, G6PDH/diaphorase resazurin coupled fluorescence; actives 0.16% (n = 340,000); inhibition, % at 20 µM;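 active = inhibition above about 35% when tested at 20 µM, limit read from the data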;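 also: plate controls were DMSO wells with enzyme for no effect and DMSO wells lacking enzyme for full effect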
Target sequence (Q2TB90 whole entry, looked up): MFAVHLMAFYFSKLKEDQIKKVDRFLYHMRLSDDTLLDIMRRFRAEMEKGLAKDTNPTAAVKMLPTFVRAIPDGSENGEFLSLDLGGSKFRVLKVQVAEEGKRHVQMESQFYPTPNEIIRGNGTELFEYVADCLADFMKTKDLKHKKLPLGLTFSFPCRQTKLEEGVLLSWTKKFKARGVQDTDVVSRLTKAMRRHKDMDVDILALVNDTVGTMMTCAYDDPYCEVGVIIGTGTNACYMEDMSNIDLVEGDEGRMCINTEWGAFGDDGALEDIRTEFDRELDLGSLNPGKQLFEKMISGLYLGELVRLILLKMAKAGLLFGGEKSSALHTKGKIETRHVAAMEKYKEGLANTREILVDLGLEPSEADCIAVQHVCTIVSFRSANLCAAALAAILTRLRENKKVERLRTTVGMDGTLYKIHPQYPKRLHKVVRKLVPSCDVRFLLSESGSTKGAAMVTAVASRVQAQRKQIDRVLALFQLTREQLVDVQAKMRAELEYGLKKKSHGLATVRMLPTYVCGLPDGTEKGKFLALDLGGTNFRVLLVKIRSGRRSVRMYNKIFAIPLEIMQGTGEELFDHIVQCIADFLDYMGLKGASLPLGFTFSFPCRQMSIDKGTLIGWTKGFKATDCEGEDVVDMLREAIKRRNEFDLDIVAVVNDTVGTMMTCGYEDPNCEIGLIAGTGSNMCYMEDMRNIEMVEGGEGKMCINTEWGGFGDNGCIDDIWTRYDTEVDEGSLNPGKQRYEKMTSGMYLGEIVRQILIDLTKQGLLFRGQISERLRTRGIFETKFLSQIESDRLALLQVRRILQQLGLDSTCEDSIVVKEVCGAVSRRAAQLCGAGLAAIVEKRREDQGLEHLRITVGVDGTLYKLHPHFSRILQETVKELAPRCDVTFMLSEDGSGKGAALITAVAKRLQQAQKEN
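Test system: Recombinant HKDC1 (HK5) hexokinase enzyme, produced in-house | Input: HKDC1 at 5 µg/mL | Buffer or medium: Tris pH 8.0 buffer with MgCl2, Tween-20, BSA, BME | Schedule: 90 min reaction incubation at room temperature, dark | Technique: Resazurin-to-resorufin fluorescence via G6PDH and diaphorase coupling, 525/613 nm | Controls: DMSO wells with and without enzyme mix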
CTSL1 counter: cathepsin L1 inhibition, PFM18AAP counter-screen | recombinant F. hepatica cathepsin L1, Z-Leu-Arg-MCA fluorescence | actives 0.49% (n = 300,000) | inhibition, % at 5.96 µM;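 active = inhibition above the mean of all tested compounds plus 3 SD, set per screening campaign, cut at about 17% in these data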;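 also: 0% = plate median of test compound wells and 100% = 1 µM Z-Phe-Ala-diazomethylketone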
ATG4B inhibitor: ATG4B (human) cysteine protease inhibition; ATG4B cleavage of LC3-PLA2, NBD-HPC fluorescence, 1 h; inhibition, % at 8.33 µM; actives 0.51% (n = 340,000); in the data active = inhibition above about 40%
Diaph act CS: counter-screen for diaphorase-based assays: diaphorase activators and chemical reducers; Diaphorase/resazurin coupled assay, resorufin fluorescence, 16 min; stronger effect = higher value; 1 = vehicle wells, 0 = NADH-free wells; activation factor at 20 µM; actives 0.005% (n = 190,000);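 active = diaphorase activity raised at least twofold by the compound at 20 µM; inactive = activation factor below 2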
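Measured by – red resorufin fluorescence at 544/590 nm excitation/emission · Test system – Clostridium kluyveri diaphorase, purified enzyme · Incubation – reaction time 16 min, room temperature · Buffer or medium – 50 mM HEPES pH 7.4 with 4.542 mM MgCl2, 0.005% Tween 20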
Diaph inh CS: counter-screen for diaphorase-based assays: diaphorase inhibitors and chemical oxidizers; diaphorase resazurin-to-resorufin fluorescence, NADH, 16 min; bacterial (C. kluyveri) enzyme, not human; actives 0.69% (n = 190,000); inhibition, % at 20 µM;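 active = primary screen inhibition at 20 µM above a set limit, cut at about 50% in these data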;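 also: plate controls were DMSO with full reaction for no effect and wells lacking NADH for full effect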
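Assay system – diaphorase enzyme from Clostridium kluyveri · Amount – diaphorase 0.14 U/mL (working solution) · Times – reaction incubation of 16 min at room temperature · Controls – No-NADH positive control and DMSO neutral control · Signal – resorufin fluorescence 544/590 nm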
ATG4B confirm: confirmation of human ATG4B inhibitors. shares compounds with ATG4B inhibitor. AID 504757. ATG4B protease fluorescent substrate cleavage assay. inhibition, % at 8.33 µM. actives 92% (n = 320); in the data active = inhibition above about 39%
PLA2 counter: PLA2 (human) inhibition in ATG4B counter-screen | actives 66% (n = 1,600) | inhibition, % at 8.33 µM | purified PLA2, NBD-C6-HPC fluorescence, 45 min | shares compounds with ATG4B inhibitor; in the data active = inhibition above about 50%
Numbers without * were called inactive. Only some compounds are listed: those with a hit (about 1.4% of all), similar ones and a draw of the others.

What do the screens show for `CC(C)C[C@H](NC(=O)c1cc2cc(Cl)ccc2n1C)C(=O)N1CCC(C(=O)O)CC1`?
HKDC1 inh: 5; ATG4B inhibitor: -5

How did CCOC(=O)c1cccc(OS(=O)(=O)Cc2ccccc2)c1 do in these assays?
HKDC1 inh: -2; CTSL1 counter: -3; ATG4B inhibitor: -1

What do the screens show for `O=C(c1ccc(-n2c(SCc3cc(F)ccc3F)nc3ccccc3c2=O)cc1)N1CCOCC1`?
HKDC1 inh: -3; CTSL1 counter: 0; ATG4B inhibitor: 47*; Diaph act CS: 0.8; Diaph inh CS: 23; ATG4B confirm: 63*; PLA2 counter: 9

What do the screens show for `CSCCC(NC(=O)c1ccccc1)C(=O)NCCCSc1ccccc1` (stereo not given)?
HKDC1 inh: 4; ATG4B inhibitor: 8

Results for CCCCCOc1ccc(/C=c2\sc3nc(=O)c(-c4ccccc4)nn3c2=O)cc1OC ?
HKDC1 inh: -7; CTSL1 counter: -3; ATG4B inhibitor: -3; Diaph act CS: 1; Diaph inh CS: 2

Results for COCCN(C(=O)c1ccc(OC2CCN(S(=O)(=O)N(C)C)CC2)cc1)C(C)C ?
HKDC1 inh: -4; CTSL1 counter: 0; ATG4B inhibitor: -6

Results for Brc1ccc2c(c1)C(c1ccc(N3CCOCC3)cc1)=NNC(c1cccs1)=N2 ?
HKDC1 inh: 2; CTSL1 counter: 6; ATG4B inhibitor: 66*; Diaph act CS: 0.8; Diaph inh CS: 24; PLA2 counter: 65*

What do the screens show for `O=C(Nc1nc(COc2ccccc2)cs1)c1ccccc1F`?
HKDC1 inh: -10; CTSL1 counter: 0; ATG4B inhibitor: 54*; Diaph act CS: 0.9; Diaph inh CS: 6; PLA2 counter: 33

How did CC(C)CC(=O)NC(c1cccs1)c1ccc2cccnc2c1O (stereo not given) do in these assays?
HKDC1 inh: -34; CTSL1 counter: 4; ATG4B inhibitor: 8

What do the screens show for `O=C(c1ccc(OC2CCN(C/C=C/c3ccc(F)cc3)CC2)cc1)N1CCCC1`?
HKDC1 inh: -6; CTSL1 counter: -3; ATG4B inhibitor: 42*; ATG4B confirm: 64*; PLA2 counter: 48

What do the screens show for `CSc1ccccc1OCc1cc(C(=O)N2CCc3sccc3C2)no1`?
HKDC1 inh: -1; CTSL1 counter: 1; ATG4B inhibitor: 72*; PLA2 counter: 78*

Results for O=C(NC(Cc1ccccc1)C(=O)O)OCC1c2ccccc2-c2ccccc21 (stereo not given) ?
HKDC1 inh: 0; CTSL1 counter: 3; ATG4B inhibitor: 44*; PLA2 counter: 63*

How did Cc1cc(C=C2C(=O)c3ccccc3C2=O)c(C)n1-c1ccccc1 do in these assays?
HKDC1 inh: -8; CTSL1 counter: 3; ATG4B inhibitor: 45*; Diaph act CS: 0.9; Diaph inh CS: 11; ATG4B confirm: 67*; PLA2 counter: -6

What do the screens show for `O=C(CNC(=O)Cc1ccccc1)N=Nc1c(O)[nH]c2ccccc12`?
HKDC1 inh: -1; CTSL1 counter: 0; ATG4B inhibitor: -5

How did COc1ccc(-c2nc3oc4cc(OC)ccc4c(=O)c3c(=O)n2Cc2ccco2)cc1 do in these assays?
HKDC1 inh: -7; CTSL1 counter: 2; ATG4B inhibitor: -10; Diaph act CS: 0.8; Diaph inh CS: 23

How did Cc1nn(-c2ccccc2)cc1C(c1c(N)[nH]c(=S)[nH]c1=O)c1c(N)[nH]c(=S)[nH]c1=O do in these assays?
HKDC1 inh: -7; CTSL1 counter: -2; ATG4B inhibitor: 46*; Diaph act CS: 0.5; Diaph inh CS: 50; PLA2 counter: -22

How did Cc1ccc(C)c(NS(=O)(=O)c2cc(C(N)=O)ccc2C)c1 do in these assays?
HKDC1 inh: 3; CTSL1 counter: 2; ATG4B inhibitor: -1; Diaph act CS: 1.1; Diaph inh CS: -9

What do the screens show for `O=C(Nc1nnc(CSCc2ccccc2F)s1)c1cccc([N+](=O)[O-])c1`?
HKDC1 inh: -1; CTSL1 counter: 10; ATG4B inhibitor: 51*; Diaph act CS: 0.7; Diaph inh CS: 28; PLA2 counter: 58*

How did NS(=O)(=O)c1ccc(CNC(=S)Nc2cc(S(=O)(=O)N3CCOCC3)ccc2Cl)cc1 do in these assays?
HKDC1 inh: -5; ATG4B inhibitor: -1

Results for COc1ccc(C)cc1S(=O)(=O)N(CC(=O)Nc1cccc([N+](=O)[O-])c1)c1ccccc1 ?
HKDC1 inh: 15; CTSL1 counter: 4; ATG4B inhibitor: 84*; Diaph act CS: 0.8; Diaph inh CS: 20; PLA2 counter: 90*

How did COc1ccc(CCn2c(C)c(C(C)=O)c(C(C)=O)c2C)cc1OC do in these assays?
HKDC1 inh: 3; CTSL1 counter: -1; ATG4B inhibitor: -9; Diaph act CS: 0.9; Diaph inh CS: 6

What do the screens show for `Cc1c(Cl)cccc1NC(=S)NCc1ccc(F)cc1`?
HKDC1 inh: -2; CTSL1 counter: 1; ATG4B inhibitor: 58*; PLA2 counter: 69*

What do the screens show for `COc1cccc(NC(=O)CN(C)C(=O)C(Sc2ccccc2)c2ccccc2)c1` (stereo not given)?
HKDC1 inh: 1; ATG4B inhibitor: -2

Results for CC(NS(=O)(=O)c1ccc(CCC(=O)NCc2cccnc2)cc1)c1ccccc1 (stereo not given) ?
HKDC1 inh: -1; CTSL1 counter: -2; ATG4B inhibitor: 90*; Diaph act CS: 1; Diaph inh CS: 4; PLA2 counter: -4

What do the screens show for `O=C(N=C1SC2CS(=O)(=O)CC2N1Cc1ccc(F)cc1)C1CCCO1` (stereo not given)?
HKDC1 inh: 2; CTSL1 counter: 3; ATG4B inhibitor: 1

Results for C[N+](C)(C)CCC(=O)N1C/C(=C/c2ccccc2)C(=O)/C(=C\c2ccccc2)C1 ?
HKDC1 inh: 15; ATG4B inhibitor: 16

What do the screens show for `Cc1cc(/C=C2\Cc3ccccc3C2=O)c(C)n1-c1ccccc1`?
HKDC1 inh: 2; CTSL1 counter: 1; ATG4B inhibitor: 62*; Diaph act CS: 1; Diaph inh CS: 5; PLA2 counter: 62*

What do the screens show for `CSc1nnc(-c2sccc2-n2cccc2)o1`?
HKDC1 inh: -9; CTSL1 counter: 7; ATG4B inhibitor: -5; Diaph act CS: 1; Diaph inh CS: 4

What do the screens show for `O=C(COc1ccccc1[N+](=O)[O-])Nc1ccccc1N1CCCCC1`?
HKDC1 inh: -2; CTSL1 counter: 2; ATG4B inhibitor: 43*; PLA2 counter: 74*
